Values after ≈ are worked out from the molar mass of the structure shown. Blank lines part the entries; values can stand above or below the compound they belong to. Active and inactive are the calls of the source. No cut-off for these calls is given here.
Assays:
[1] = organism: Oryctolagus cuniculus; test: In vitro ability to inhibit the herpes HSV-2 virus; Inactive; format: functional, organism-based; settings: herpes simplex virus
[2] = organism: Cavia porcellus; test: Effect on the development of Herpetic vesicles in Guinea pigs infected intradermally with Herpes virus Hominis, Type 1,AA strain on day 1 at 5% concentration; format: functional
How it was run: (§1)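 Hartley albino guinea pigs (350–400 g) were infected with undiluted HSV-1 AA strain, 0.05 mL placed in a 12-mm circle on an epilated flank and given intradermally by vaccination gun. Test article was a topical cream, with treatment starting 24 h postinfection. Mean vesicle score was recorded on days 1–5 against placebo and nonmedicated groups.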

[3] = organism: Cavia porcellus; test: Effect on the development of Herpetic vesicles in Guinea pigs infected intradermally with Herpes virus Hominis, Type 1,AA strain on day 4 at 5 % concentration; format: functional
How it was run: (§2)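 Albino Hartley guinea pigs (350–400 g) were infected intradermally with 0.05 mL undiluted HSV-1 AA strain, delivered by vaccination gun into a 12 mm marked area on an epilated flank. Topical cream treatment followed. Vesicle development was scored daily.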

[4] = organism: Cavia porcellus; test: Effect on the development of Herpetic vesicles in Guinea pigs infected intradermally with Herpes virus Hominis, Type 1,AA strain on day 2 at 5 % concentration; format: functional; how it was run: as §2
[5] = organism: Cavia porcellus; test: Effect on the growth of Herpes simplex Type 1 on the skin of Guinea pigs infected intradermally on day 2 at 5 % concentration; format: functional
How it was run: (§3)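 Guinea pigs (Hartley, 350–400 g) were infected intradermally on an epilated flank with undiluted HSV-1 AA strain and treated with topical cream. Supernatants of lesion skin scrapings were diluted 10⁻¹ to 10⁻⁸ and titered by plaque assay on BSC-1 monolayers in triplicate: 1 h adsorption at 37 °C, agarose overlay, 4 days at 37 °C, formalin fixation, crystal violet staining, plaques counted.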

[6] = organism: Cavia porcellus; test: Effect on the growth of Herpes simplex Type 1 on the skin of Guinea pigs infected intradermally on day 3 at 5 % concentration; format: functional; how it was run: as §3
[7] = organism: Cavia porcellus; test: Effect on the growth of Herpes simplex Type 1 on the skin of Guinea pigs infected intradermally on day 4 at 5 % concentration; format: functional; how it was run: as §3
[8] = organism: Cavia porcellus; test: Effect on the growth of Herpes simplex Type 1 on the skin of Guinea pigs infected intradermally on day 1 at 5% concentration; format: functional
How it was run: (§4)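 Guinea pigs were infected intradermally with HSV-1 on an epilated flank and treated topically with cream. Virus in skin-scraping supernatants was titered by plaque assay on BSC-1 monolayers. Dilutions of 10⁻¹ to 10⁻⁸ in Eagle's medium with 2% FCS were plated in triplicate and adsorbed 1 h at 37 °C. An agarose overlay followed, with 4 days' incubation, formalin fixation, crystal violet staining and plaque counting.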

[9] = organism: Cavia porcellus; test: Effect on the development of Herpetic vesicles in Guinea pigs infected intradermally with Herpes virus Hominis, Type 1,AA strain on day 2 at 8 % concentration; format: functional; how it was run: as §1
[10] = organism: Cavia porcellus; test: Effect on the development of Herpetic vesicles in Guinea pigs infected intradermally with Herpes virus Hominis, Type 1,AA strain on day 4 at 8 % concentration; format: functional; how it was run: as §1
[11] = organism: Cavia porcellus; test: Effect on the growth of Herpes simplex Type 1 on the skin of Guinea pigs infected intradermally on day 3 at 8 % concentration; format: functional; how it was run: as §4
[12] = organism: Cavia porcellus; test: Effect on the growth of Herpes simplex Type 1 on the skin of Guinea pigs infected intradermally on day 2 at 8 % concentration; format: functional; how it was run: as §4
[13] = organism: Cavia porcellus; test: Effect on the development of Herpetic vesicles in Guinea pigs infected intradermally with Herpes virus Hominis, Type 1,AA strain on day 1 at 8 % concentration; format: functional; how it was run: as §1
[14] = organism: Cavia porcellus; test: Effect on the development of Herpetic vesicles in Guinea pigs infected intradermally with Herpes virus Hominis, Type 1,AA strain on day 3 at 8 % concentration; format: functional; how it was run: as §1
[15] = organism: Cavia porcellus; test: Effect on the growth of Herpes simplex Type 1 on the skin of Guinea pigs infected intradermally on day 4 at 8 % concentration; format: functional; how it was run: as §4
[16] = organism: Cavia porcellus; test: Effect on the growth of Herpes simplex Type 1 on the skin of Guinea pigs infected intradermally on day 1 at 8 % concentration; format: functional; how it was run: as §4
[17] = organism: Mus musculus; test: Average survival rate of mice infected intravaginally with herpes simplex virus type 2 at daily dosage of 5%(treatment initiated 4-h postinfection and continued for 7 days); format: functional
How it was run: (§5)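 Mice infected intravaginally with HSV-2. Test agent suspended in gum tragacanth and applied intravaginally. Survival recorded.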

[18] = organism: Cavia porcellus; test: Effect of compound in a vanishing cream on the development of Herpetic vesicles in Guinea pigs infected intradermally with Herpes virus Hominis, Type 1,AA strain on day 4 at 10 % concentration; format: functional
How it was run: (§6)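 Albino Hartley guinea pigs (350–400 g) were infected intradermally with 0.05 mL undiluted HSV-1 AA strain, delivered by vaccination gun into a 12 mm circle on an epilated flank. Test agent was applied as a topical cream starting 24 h postinfection. Lesions were scored daily for mean vesicle score over days 1–5.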

[19] = organism: Cavia porcellus; test: Effect of compound in a vanishing cream base on the development of Herpetic vesicles in Guinea pigs infected intradermally with Herpesvirus Hominis, Type 1, AA strain and the virus titer was determined at 10% conc. on day 1; format: functional
[20] = organism: Mus musculus; test: Percent survival rate of mice infected intravaginally with herpes simplex virus type 2 at daily dosage of 5%(treatment initiated 4-h postinfection and continued for 7 days); format: functional; how it was run: as §5
[21] = organism: Cavia porcellus; test: Effect of compound in a vanishing cream on the development of Herpetic vesicles in Guinea pigs infected intradermally with Herpes virus Hominis, Type 1,AA strain on day 1 at 5 % concentration; format: functional; how it was run: as §6
[22] = organism: Cavia porcellus; test: Effect on the development of Herpetic vesicles in Guinea pigs infected intradermally with Herpes virus Hominis, Type 1,AA strain on day 1 at 5 % concentration; format: functional; how it was run: as §2
[23] = organism: Cavia porcellus; test: Effect of compound in a vanishing cream on the development of Herpetic vesicles in Guinea pigs infected intradermally with Herpes virus Hominis, Type 1,AA strain on day 4 at 5 % concentration; format: functional; how it was run: as §6
[24] = organism: Cavia porcellus; test: Effect of compound in a vanishing cream base on the development of Herpetic vesicles in Guinea pigs infected intradermally with Herpesvirus Hominis, Type 1, AA strain and the virus titer was determined at 10% conc. on day 2; format: functional
[25] = organism: Cavia porcellus; test: Effect of compound in a vanishing cream on the development of Herpetic vesicles in Guinea pigs infected intradermally with Herpes virus Hominis, Type 1,AA strain on day 3 at 5 % concentration; format: functional; how it was run: as §6
[26] = organism: Cavia porcellus; test: Effect of compound in a vanishing cream on the development of Herpetic vesicles in Guinea pigs infected intradermally with Herpes virus Hominis, Type 1,AA strain on day 3 at 10 % concentration; format: functional; how it was run: as §6
[27] = organism: Cavia porcellus; test: Effect of compound in a vanishing cream base on the development of Herpetic vesicles in Guinea pigs infected intradermally with Herpesvirus Hominis, Type 1, AA strain and the virus titer was determined at 10% conc. on day 3; format: functional
[28] = organism: Cavia porcellus; test: Effect on the growth of Herpes simplex Type 1 on the skin of Guinea pigs infected intradermally on day 1 at 5 % concentration; format: functional; how it was run: as §3
[29] = organism: Cavia porcellus; test: Effect of compound in a vanishing cream base on the development of Herpetic vesicles in Guinea pigs infected intradermally with Herpesvirus Hominis, Type 1, AA strain and the virus titer was determined at 5% conc. on day 2; format: functional
[30] = organism: Cavia porcellus; test: Effect of compound in a vanishing cream base on the development of Herpetic vesicles in Guinea pigs infected intradermally with Herpesvirus Hominis, Type 1, AA strain and the virus titer was determined at 10% conc. on day 5; format: functional
[31] = organism: Mus musculus; test: Percent survival rate of mice infected intravaginally with herpes simplex virus type 2 at daily dosage of 10%(treatment initiated 4-h postinfection and continued for 7 days); format: functional; how it was run: as §5
[32] = organism: Cavia porcellus; test: Effect on the development of Herpetic vesicles in Guinea pigs infected intradermally with Herpes virus Hominis, Type 1,AA strain on day 3 at 5 % concentration; format: functional; how it was run: as §2
[33] = organism: Cavia porcellus; test: Effect of compound in a vanishing cream on the development of Herpetic vesicles in Guinea pigs infected intradermally with Herpes virus Hominis, Type 1,AA strain on day 2 at 10 % concentration; format: functional; how it was run: as §6
[34] = organism: Cavia porcellus; test: Effect of compound in a vanishing cream on the development of Herpetic vesicles in Guinea pigs infected intradermally with Herpes virus Hominis, Type 1,AA strain on day 1 at 10 % concentration; format: functional; how it was run: as §6
[35] = organism: Cavia porcellus; test: Effect of compound in a vanishing cream on the development of Herpetic vesicles in Guinea pigs infected intradermally with Herpes virus Hominis, Type 1,AA strain on day 5 at 5% concentration; format: functional; how it was run: as §6
[36] = organism: Cavia porcellus; test: Effect of compound in a vanishing cream base on the development of Herpetic vesicles in Guinea pigs infected intradermally with Herpesvirus Hominis, Type 1, AA strain and the virus titer was determined at 5% conc. on day 4; format: functional
[37] = organism: Cavia porcellus; test: Effect of compound in a vanishing cream base on the development of Herpetic vesicles in Guinea pigs infected intradermally with Herpesvirus Hominis, Type 1, AA strain and the virus titer was determined at 5% conc. on day 1; format: functional
[38] = organism: Cavia porcellus; test: Effect of compound in a vanishing cream on the development of Herpetic vesicles in Guinea pigs infected intradermally with Herpes virus Hominis, Type 1,AA strain on day 2 at 5 % concentration; format: functional; how it was run: as §6
[39] = organism: Mus musculus; test: Average survival rate of mice infected intravaginally with herpes simplex virus type 2 at daily dosage of 10%(treatment initiated 4-h postinfection and continued for 7 days); format: functional; how it was run: as §5
[40] = In vitro ability to inhibit the herpes HSV-2 virus; format: functional, herpes simplex virus; settings: Oryctolagus cuniculus
[41] = organism: Mus musculus; test: Percent survival rate of mice infected intravaginally with herpes simplex virus type 2 at daily dosage of 2.5%(treatment initiated 4-h postinfection and continued for 7 days); format: functional; how it was run: as §5
[42] = organism: Cavia porcellus; test: Effect of compound in a vanishing cream on the development of Herpetic vesicles in Guinea pigs infected intradermally with Herpes virus Hominis, Type 1,AA strain on day 5 at 10 % concentration; format: functional; how it was run: as §6

MIC [1]: inactive
Structure (SMILES): CCOP(=O)(CCCCCCOc1c(OC)cccc1OC)OCC

MIC [1]: inactive
Structure (SMILES): CCOP(=O)(CCCCCCOc1ccc(Cl)cc1)OCC

MIC [1]: inactive
Structure (SMILES): CCOP(=O)(CCCCCOc1ccc(OC)cc1Cl)OCC

MIC [1]: inactive
Structure (SMILES): CCOP(=O)(CCOc1ccc(OC(C)=O)cc1)OCC

Further lines, the compound ahead of its results:

Structure (SMILES): CCOP(=O)(CCCCCCOc1ccc(Br)cc1)OCC
MIC [1]: inactive

Structure (SMILES): CCOP(=O)(CCCCCCOc1ccc(C(=O)O)cc1)OCC
MIC [1]: inactive

Structure (SMILES): CCOP(=O)(CCCCOc1ccc(OC)cc1Cl)OCC
MIC [1]: inactive

Structure (SMILES): CCOP(=O)(CCCOc1ccc(OC)cc1Cl)OCC
MIC [1]: inactive

Structure (SMILES): CCOP(=O)(CCOc1ccc(O)cc1)OCC
MIC [1]: inactive

Structure (SMILES): COc1ccc(OCCCCCCP(=O)(O)O)c(Cl)c1
MIC [1]: inactive

Structure (SMILES): Nc1nc2c(ncn2COCCO)c(=O)[nH]1 [ACYCLOVIR]
Mean vesicle score [2]: 0.58 | Mean vesicle score [3]: 1 | Mean vesicle score [4]: 0.83 | Log geometric mean [5]: 4.09 pfu mg-1 | Log geometric mean [6]: 3.31 pfu mg-1 | Log geometric mean [7]: 2.13 pfu mg-1 | Log geometric mean [8]: 4.3 pfu mg-1

Structure (SMILES): CCC(=O)C(CCCCCCOc1ccc(OC)cc1Cl)C(=O)CC [ARILDONE]
Mean vesicle score [9]: 0.83 | Mean vesicle score [10]: 0.83 | Log geometric mean [11]: 2.92 ppfu mg-1 | Log geometric mean [12]: 4.07 pfu mg-1 | Mean vesicle score [13]: 0.33 | Mean vesicle score [14]: 0.92 | Log geometric mean [15]: 2.62 pfu mg-1 | Log geometric mean [16]: 4.13 pfu mg-1

Structure (SMILES): CCOP(=O)(CCCCCCOc1ccc(OC)cc1Cl)OCC [FOSARILATE]
Average survival [17]: >10.5 days | Mean vesicle score [18]: 0.92 | Log TCID50/mg [19]: 3.18 | Survival [20]: 50% | Mean vesicle score [21]: 0.75 | Mean vesicle score [22]: 0.5 | Mean vesicle score [23]: 1 | Log TCID50/mg [24]: <1.34 | Mean vesicle score [25]: 0.75 | Mean vesicle score [26]: 0.91 | Log TCID50/mg [27]: <1.6 | Log geometric mean [28]: 4.23 pfu mg-1 | Log TCID50/mg [29]: <1.41 | Log TCID50/mg [30]: <1.25 | Survival [31]: 60% | Mean vesicle score [32]: 0.5 | Mean vesicle score [33]: 0.83 | Mean vesicle score [4]: 0.75 | Mean vesicle score [34]: 0.67 | Mean vesicle score [35]: 0.67 | Log geometric mean [5]: 0.96 pfu mg-1 | Log TCID50/mg [36]: <1.25 | Log TCID50/mg [37]: 3.94 | Log geometric mean [6]: 0.79 pfu mg-1 | Mean vesicle score [38]: 1.17 | Log geometric mean [7]: 0.76 pfu mg-1 | Average survival [39]: >11.3 days | MIC [40]: 3 µg/mL (≈ 7.92 µM) | Survival [41]: 30% | Mean vesicle score [42]: 1.1
